Consider two compounds from ChEMBL document CHEMBL4011650, “3-Hydroxy-1H-quinazoline-2,4-dione as a New Scaffold To Develop Potent and Selective Inhibitors of the Tumor-Associated Carbonic Anhydrases IX and XII” (J Med Chem, 2017).

Activity calls are given as the source filed them. The rule behind the calls is not given here.

The subject of data set [1] is HT-29. The data set can be described thus: Antiproliferative activity against human HT-29 cells assessed as cell viability at 30 uM after 72 hrs under hypoxic conditions by MTT assay relative to control. It is filed as functional. The following applies: HT-29, 72 h, read-out: Activity. In short, it runs like this:
(§1)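 HT-29 cells were grown in high-glucose DMEM with 20% FBS, seeded at 1·10^4/well and dosed 24 h later. Incubation was in a hypoxic chamber (0.1% O2, 5% CO2, balance N2) for 16, 48 or 72 h. Cells were washed, given MTT 1 mg/ml for 30 min at 37 °C, and formazan was dissolved in DMSO and read at 550 nm. Viability is % of untreated control, mean ± S.E.M.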
On the technique in general: Tetrazolium dyes change colour on reduction, which living cells bring about.

Data set [2] in a line: Antiproliferative activity against human HT-29 cells assessed as cell viability at 100 uM after 72 hrs under normoxic conditions by MTT assay relative to control. It is filed as cell-based. The conditions noted are these: read-out: Activity. The essentials: (§2)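 HT-29 cells in high-glucose DMEM with 20% FBS were seeded at 1·10^4/well and treated 24 h later. Incubation was under normoxia (20% O2, air with 5% CO2) at 37 °C for 16, 48 or 72 h. Viability was read by MTT reduction (1 mg/ml, 30 min), with formazan in DMSO read at 550 nm, relative to untreated control set at 100%. Quadruplicates on at least three cell batches.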

The target in a further data set is Carbonic anhydrase 2 (Homo sapiens, UniProt P00918). As to the kind of experiment: Inhibition of recombinant human carbonic anhydrase 2 preincubated for 15 mins prior to testing by phenol red based stopped-flow CO2 hydration assay.
The next data set has as its target Carbonic anhydrase 1 (Homo sapiens, UniProt P00915). The data set can be described thus: Inhibition of recombinant human carbonic anhydrase 1 preincubated for 15 mins prior to testing by phenol red based stopped-flow CO2 hydration assay.
Data set [3] deals with HT-29. The data set can be described thus: Antiproliferative activity against human HT-29 cells assessed as reduction in cell viability at 30 to 300 uM after 16 hrs under hypoxic conditions by MTT assay relative to control. It is filed as functional, cell-based. In short, it runs like this: as §1
Data set [4] concerns HT-29. As to the kind of experiment: Antiproliferative activity against human HT-29 cells assessed as reduction in cell viability at 30 to 300 uM after 16 hrs under normoxic conditions by MTT assay relative to control. It is filed as cell-based. The following applies: ht-29, 16 h. In short, it runs like this: as §2
Data set [5] has as its system HT-29. As to the kind of experiment: Antiproliferative activity against human HT-29 cells assessed as cell viability at 100 uM after 48 hrs under hypoxic conditions by MTT assay relative to control. It is filed as functional. The conditions noted are these: HT-29, 48 h, read-out: Activity. In short, it runs like this: as §1
Data set [6] can be described thus: Antiproliferative activity against human HT-29 cells assessed as cell viability at 300 uM after 48 hrs under normoxic conditions by MTT assay relative to control. The conditions noted are these: read-out: Activity. It is filed as cell-based. The essentials:
as §2

In data set [7] the test system is HT-29. As to the kind of experiment: Antiproliferative activity against human HT-29 cells assessed as cell viability at 300 uM after 48 hrs under hypoxic conditions by MTT assay relative to control. It is filed as functional. The conditions noted are these: HT-29, 48 h, read-out: Activity. In short, it runs like this:
as §1

Data set [8] deals with HT-29. As to the kind of experiment: Antiproliferative activity against human HT-29 cells assessed as cell viability at 30 uM after 48 hrs under hypoxic conditions by MTT assay relative to control. The conditions noted are these: HT-29, 48 h, read-out: Activity. It is filed as functional. The essentials:
as §1

Data set [9] can be described thus: Antiproliferative activity against human HT-29 cells assessed as cell viability at 30 uM after 48 hrs under normoxic conditions by MTT assay relative to control. It is filed as cell-based. The following applies: read-out: Activity. In short, it runs like this:
as §2

A further data set has as its target Carbonic anhydrase 9 (Homo sapiens, UniProt Q16790).
Data set [10] is described as follows: Antiproliferative activity against human HT-29 cells assessed as cell viability at 100 uM after 48 hrs under normoxic conditions by MTT assay relative to control. It is filed as cell-based. The following applies: read-out: Activity. In short, it runs like this:
as §2

Data set [11] in a line: Antiproliferative activity against human HT-29 cells assessed as cell viability at 300 uM after 72 hrs under normoxic conditions by MTT assay relative to control. It is filed as cell-based. The conditions noted are these: read-out: Activity. The essentials:
as §2

Data set [12] can be described thus: Antiproliferative activity against human HT-29 cells assessed as cell viability at 30 uM after 72 hrs under normoxic conditions by MTT assay relative to control. It is filed as cell-based. The conditions noted are these: read-out: Activity. In short, it runs like this: as §2
Data set [13] has as its system HT-29. As to the kind of experiment: Antiproliferative activity against human HT-29 cells assessed as cell viability at 100 uM after 72 hrs under hypoxic conditions by MTT assay relative to control. It is filed as functional. The following applies: HT-29, 72 h, read-out: Activity. In short, it runs like this: as §1
The subject of data set [14] is HT-29. The data set can be described thus: Antiproliferative activity against human HT-29 cells assessed as cell viability at 300 uM after 72 hrs under hypoxic conditions by MTT assay relative to control. The following applies: HT-29, 72 h, read-out: Activity. It is filed as functional. The essentials:
as §1

Carbonic anhydrase 1, sequence (P00915 whole entry): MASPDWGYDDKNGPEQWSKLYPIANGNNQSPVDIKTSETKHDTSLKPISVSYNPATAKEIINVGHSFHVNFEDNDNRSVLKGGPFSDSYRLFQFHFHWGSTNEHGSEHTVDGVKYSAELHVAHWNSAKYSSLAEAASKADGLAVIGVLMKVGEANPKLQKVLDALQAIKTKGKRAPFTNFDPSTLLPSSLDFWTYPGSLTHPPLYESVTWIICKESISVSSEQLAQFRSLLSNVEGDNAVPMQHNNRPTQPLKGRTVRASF

As for `O=C(NCc1ccccc1)Nc1ccc2[nH]c(=O)n(O)c(=O)c2c1`, the figures for the viability at 30 µM in the data set on HT-29 [1] and with HT-29 [8] were 33.4% and 50.6%, respectively. In data set [2], the viability at 72 h, 100 µM came to 51.7%. Moreover, the results for the inhibitory constant (Ki) on Carbonic anhydrase 2, on Carbonic anhydrase 1 and on Carbonic anhydrase 9 were above 10 µM, above 10 µM and 0.0267 µM, respectively. Moreover, in the data set on HT-29 [3], the outcome was Active. For the same compound, the Activity entry in the data set with HT-29 [4] is “Toxic”. For the same compound, the figures for the viability at 100 µM in the data set on HT-29 [5] and in the data set with HT-29 [13] were 46% and 40.2%, respectively. For the same compound, the viability at 48 h, 300 µM in data set [6] is 85.6%. For the same compound, the viability at 300 µM in the data set with HT-29 [7] was found to be 78.2%; in the data set with HT-29 [14], 59.9%. Further, the viability at 48 h, 30 µM in data set [9] is 57.4%. Also, in [10], the viability at 48 h, 100 µM is 56.9%. Further, in [11], the viability at 72 h, 300 µM stood at 61.3%. In addition, in data set [12], the viability at 72 h, 30 µM turned out to be 32.4%.
Turning to `O=c1[nH]c2cc(C(F)(F)F)c([N+](=O)[O-])cc2c(=O)n1O`, the results for the viability at 30 µM with HT-29 [1] and in the data set with HT-29 [8] were 38.6% and 45.2%, respectively. Also, the viability at 72 h, 100 µM in data set [2] was determined as 45.3%. Moreover, the Ki (in general, a dissociation constant, usually derived from enzyme kinetics or from competition with a known ligand) at Carbonic anhydrase 2 is above 10 µM; on Carbonic anhydrase 1, above 10 µM; on Carbonic anhydrase 9 it was 0.0097 µM. Further, the viability at 100 µM was determined as 46.8% with HT-29 [5] and 38.2% with HT-29 [13]. In addition, the viability at 48 h, 300 µM in [6] amounted to 45.1%. Further, the results for the viability at 300 µM in the data set on HT-29 [7] and in the data set with HT-29 [14] were 50.2% and 40.3%, respectively. Further, the viability at 48 h, 30 µM in [9] turned out to be 53.9%. The viability at 48 h, 100 µM in [10] came out at 57.7%. Further, the viability at 72 h, 300 µM in data set [11] worked out at 49.7%. Further, the viability at 72 h, 30 µM in data set [12] came out at 41.5%.
